Reference: ChEMBL document CHEMBL4689842, “EUbOPEN Chemogenomics Library wave 1” (2021)

System: HEK-293T
Test: Multiplex assay against HEK293T;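 for Population Tubulin-Different-Phenotype (%): share of the cells with healthy nuclei that show this phenotype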
Assay type: toxicity, cell-based
Settings: human
In short: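 Cells stained live at seeding with Hoechst33342, BioTracker Green Microtubule Cytoskeleton Dye, MitoTracker Red and Annexin V Alexa Fluor 680 were imaged on a CQ1 microscope at 37°C and 5% CO2 after compound addition. Their classification by CellPathfinder machine-learning gating ran from Hoechst high-intensity objects versus normal cells, to healthy, pyknosed or fragmented nuclei among normal cells, to mitotic or apoptotic among pyknosed cells. Tubulin, mitochondrial-mass and membrane-permeability phenotypes are per cents of healthy-nucleus cells.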

[1] = 12 h, 1 µM, compound concentration 1 uM, replicate 1
[2] = 12 h, 1 µM, compound concentration 1 uM, replicate 2
[3] = 12 h, 10 µM, compound concentration 10 uM, replicate 1
[4] = 12 h, 10 µM, compound concentration 10 uM, replicate 2
[5] = 24 h, 1 µM, compound concentration 1 uM, replicate 1
[6] = 24 h, 1 µM, compound concentration 1 uM, replicate 2
[7] = 24 h, 10 µM, compound concentration 10 uM, replicate 1
[8] = 24 h, 10 µM, compound concentration 10 uM, replicate 2
[9] = 48 h, 1 µM, compound concentration 1 uM, replicate 1
[10] = 48 h, 1 µM, compound concentration 1 uM, replicate 2
[11] = 48 h, 10 µM, compound concentration 10 uM, replicate 1
[12] = 48 h, 10 µM, compound concentration 10 uM, replicate 2

CCCn1c(=O)c2[nH]c(-c3cnn(Cc4cccc(C(F)(F)F)c4)c3)nc2n(CC)c1=O [GS 6201]
Population Apoptotic (%) [1]: 48%
Population Fragmented Nuclei (%) [1]: 14%
Population Healthy Nuclei (%) [1]: 15%
Population Hoechst High Intensity Objects (%) [1]: 18%
Population Membrane Permeable-Phenotype (%) [1]: 2%
Population Mitochondria Different-Phenotype (%) [1]: 83%
Population Mitotic Cells (%) [1]: 51%
Population Normal (%) [1]: 81%
Population Pyknosed Nuclei (%) [1]: 69%
Population Tubulin-Different-Phenotype (%) [1]: 67%
Total Cell Count [1]: 294
Population Apoptotic (%) [2]: 9%
Population Fragmented Nuclei (%) [2]: 7%
Population Healthy Nuclei (%) [2]: 43%
Population Hoechst High Intensity Objects (%) [2]: 5%
Population Membrane Permeable-Phenotype (%) [2]: 10%
Population Mitochondria Different-Phenotype (%) [2]: 9%
Population Mitotic Cells (%) [2]: 90%
Population Normal (%) [2]: 94%
Population Pyknosed Nuclei (%) [2]: 49%
Population Tubulin-Different-Phenotype (%) [2]: 22%
Total Cell Count [2]: 239
Population Apoptotic (%) [3]: 46%
Population Fragmented Nuclei (%) [3]: 28%
Population Healthy Nuclei (%) [3]: 13%
Population Hoechst High Intensity Objects (%) [3]: 25%
Population Membrane Permeable-Phenotype (%) [3]: 0%
Population Mitochondria Different-Phenotype (%) [3]: 80%
Population Mitotic Cells (%) [3]: 53%
Population Normal (%) [3]: 74%
Population Pyknosed Nuclei (%) [3]: 58%
Population Tubulin-Different-Phenotype (%) [3]: 83%
Total Cell Count [3]: 316
Population Apoptotic (%) [4]: 8%
Population Fragmented Nuclei (%) [4]: 4%
Population Healthy Nuclei (%) [4]: 45%
Population Hoechst High Intensity Objects (%) [4]: 2%
Population Membrane Permeable-Phenotype (%) [4]: 7%
Population Mitochondria Different-Phenotype (%) [4]: 25%
Population Mitotic Cells (%) [4]: 91%
Population Normal (%) [4]: 97%
Population Pyknosed Nuclei (%) [4]: 49%
Population Tubulin-Different-Phenotype (%) [4]: 31%
Total Cell Count [4]: 325
Population Apoptotic (%) [5]: 52%
Population Fragmented Nuclei (%) [5]: 19%
Population Healthy Nuclei (%) [5]: 10%
Population Hoechst High Intensity Objects (%) [5]: 23%
Population Membrane Permeable-Phenotype (%) [5]: 0%
Population Mitochondria Different-Phenotype (%) [5]: 75%
Population Mitotic Cells (%) [5]: 47%
Population Normal (%) [5]: 76%
Population Pyknosed Nuclei (%) [5]: 70%
Population Tubulin-Different-Phenotype (%) [5]: 66%
Total Cell Count [5]: 303
Population Apoptotic (%) [6]: 13%
Population Fragmented Nuclei (%) [6]: 5%
Population Healthy Nuclei (%) [6]: 64%
Population Hoechst High Intensity Objects (%) [6]: 1%
Population Membrane Permeable-Phenotype (%) [6]: 11%
Population Mitochondria Different-Phenotype (%) [6]: 12%
Population Mitotic Cells (%) [6]: 86%
Population Normal (%) [6]: 98%
Population Pyknosed Nuclei (%) [6]: 29%
Population Tubulin-Different-Phenotype (%) [6]: 28%
Total Cell Count [6]: 288
Population Apoptotic (%) [7]: 47%
Population Fragmented Nuclei (%) [7]: 35%
Population Healthy Nuclei (%) [7]: 18%
Population Hoechst High Intensity Objects (%) [7]: 24%
Population Membrane Permeable-Phenotype (%) [7]: 4%
Population Mitochondria Different-Phenotype (%) [7]: 84%
Population Mitotic Cells (%) [7]: 52%
Population Normal (%) [7]: 75%
Population Pyknosed Nuclei (%) [7]: 46%
Population Tubulin-Different-Phenotype (%) [7]: 72%
Total Cell Count [7]: 314
Population Apoptotic (%) [8]: 17%
Population Fragmented Nuclei (%) [8]: 3%
Population Healthy Nuclei (%) [8]: 63%
Population Hoechst High Intensity Objects (%) [8]: 1%
Population Membrane Permeable-Phenotype (%) [8]: 8%
Population Mitochondria Different-Phenotype (%) [8]: 17%
Population Mitotic Cells (%) [8]: 82%
Population Normal (%) [8]: 98%
Population Pyknosed Nuclei (%) [8]: 32%
Population Tubulin-Different-Phenotype (%) [8]: 35%
Total Cell Count [8]: 424
Population Apoptotic (%) [9]: 55%
Population Fragmented Nuclei (%) [9]: 27%
Population Healthy Nuclei (%) [9]: 6%
Population Hoechst High Intensity Objects (%) [9]: 19%
Population Membrane Permeable-Phenotype (%) [9]: 0%
Population Mitochondria Different-Phenotype (%) [9]: 29%
Population Mitotic Cells (%) [9]: 44%
Population Normal (%) [9]: 80%
Population Pyknosed Nuclei (%) [9]: 65%
Population Tubulin-Different-Phenotype (%) [9]: 47%
Total Cell Count [9]: 303
Population Apoptotic (%) [10]: 14%
Population Fragmented Nuclei (%) [10]: 5%
Population Healthy Nuclei (%) [10]: 81%
Population Hoechst High Intensity Objects (%) [10]: 3%
Population Membrane Permeable-Phenotype (%) [10]: 7%
Population Mitochondria Different-Phenotype (%) [10]: 3%
Population Mitotic Cells (%) [10]: 85%
Population Normal (%) [10]: 96%
Population Pyknosed Nuclei (%) [10]: 13%
Population Tubulin-Different-Phenotype (%) [10]: 12%
Total Cell Count [10]: 506
Population Apoptotic (%) [11]: 53%
Population Fragmented Nuclei (%) [11]: 44%
Population Healthy Nuclei (%) [11]: 11%
Population Hoechst High Intensity Objects (%) [11]: 24%
Population Membrane Permeable-Phenotype (%) [11]: 0%
Population Mitochondria Different-Phenotype (%) [11]: 62%
Population Mitotic Cells (%) [11]: 46%
Population Normal (%) [11]: 75%
Population Pyknosed Nuclei (%) [11]: 44%
Population Tubulin-Different-Phenotype (%) [11]: 59%
Total Cell Count [11]: 325
Population Apoptotic (%) [12]: 18%
Population Fragmented Nuclei (%) [12]: 5%
Population Healthy Nuclei (%) [12]: 83%
Population Hoechst High Intensity Objects (%) [12]: 4%
Population Membrane Permeable-Phenotype (%) [12]: 5%
Population Mitochondria Different-Phenotype (%) [12]: 8%
Population Mitotic Cells (%) [12]: 81%
Population Normal (%) [12]: 95%
Population Pyknosed Nuclei (%) [12]: 10%
Population Tubulin-Different-Phenotype (%) [12]: 31%
Total Cell Count [12]: 739
